“Also recorded” adds a separate entry of the source. Read-outs that look alike come from different tables or passages of the source. Blank lines part the entries; values can stand above or below the compound they belong to.
What was measured:
rat aortic rings = assay: Isolated rat aortic ring assay; details: cumulative concentration-response
Method in brief: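 Thoracic aortic rings (2–3 mm) from Sprague–Dawley rats (~300 g) were held in oxygenated Krebs–Henseleit at 37°C under 1 g resting tension, with isometric force recorded. Test compound was added 20 min before 1 μM phenylephrine. At the contraction plateau, cumulative L-cys concentration–response curves were run. At least four rings, each from a different rat; mean ± SEM.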

human CBS = target: T1, human CBS (Homo sapiens, UniProt P35520); assay: H2S production by purified recombinant GST-CBS; assay type: biochemical
T1 sequence (P35520 1-551): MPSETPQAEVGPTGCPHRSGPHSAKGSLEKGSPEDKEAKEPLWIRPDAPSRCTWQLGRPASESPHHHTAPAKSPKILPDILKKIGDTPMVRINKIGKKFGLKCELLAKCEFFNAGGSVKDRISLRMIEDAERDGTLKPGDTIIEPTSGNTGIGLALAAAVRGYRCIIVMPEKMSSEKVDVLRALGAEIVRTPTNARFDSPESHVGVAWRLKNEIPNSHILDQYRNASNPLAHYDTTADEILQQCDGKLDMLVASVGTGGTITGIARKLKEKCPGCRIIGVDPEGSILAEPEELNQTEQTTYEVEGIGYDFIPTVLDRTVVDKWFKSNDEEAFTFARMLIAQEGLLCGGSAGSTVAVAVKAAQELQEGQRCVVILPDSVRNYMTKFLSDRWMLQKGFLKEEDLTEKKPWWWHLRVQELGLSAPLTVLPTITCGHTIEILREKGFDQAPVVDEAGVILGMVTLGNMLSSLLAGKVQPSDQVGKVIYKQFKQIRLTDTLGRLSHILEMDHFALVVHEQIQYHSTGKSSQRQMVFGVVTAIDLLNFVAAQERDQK
Method in brief: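 Human CBS was expressed as an N-terminal GST fusion in E. coli BL21(DE3) Codon Plus (0.3 mM δ-ALA, 0.1 mM IPTG, overnight at 30°C) and purified by GSH affinity. Each 100 μL reaction held 5 μg enzyme, 0.01 mM PLP, 1 mM L-cys, 1 mM homocysteine and 50 mM sodium phosphate pH 8.2. Test compound went in 15 min before substrate, then 60 min at 37°C. Stopped with ZnAc/TCA; methylene blue A655 against H2S standard curve; n = 9.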

human CSE = human CSE (Homo sapiens, UniProt P32929); assay: H2S production by purified recombinant GST-CSE; assay type: biochemical; details: for IC50: 10 μM PLP, 1 mM L-cys, inhibitor added 15 min before L-cys, 60 min, 37°C
Method in brief: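 Human CSE was made as a GST fusion in E. coli BL21(DE3) Codon Plus (0.1 mM IPTG, overnight at 18°C) and GSH-affinity purified. Each 100 μL reaction held 5 μg enzyme, 0.01 mM PLP, 1 mM L-cys and 50 mM sodium phosphate pH 8.2. Test compound was preincubated 15 min before L-cys, then 60 min at 37°C. ZnAc then TCA; methylene blue absorbance at 655 nm read against H2S calibration; n = 9.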

Sequence of human CSE (P32929 whole entry, the tested form may be a part): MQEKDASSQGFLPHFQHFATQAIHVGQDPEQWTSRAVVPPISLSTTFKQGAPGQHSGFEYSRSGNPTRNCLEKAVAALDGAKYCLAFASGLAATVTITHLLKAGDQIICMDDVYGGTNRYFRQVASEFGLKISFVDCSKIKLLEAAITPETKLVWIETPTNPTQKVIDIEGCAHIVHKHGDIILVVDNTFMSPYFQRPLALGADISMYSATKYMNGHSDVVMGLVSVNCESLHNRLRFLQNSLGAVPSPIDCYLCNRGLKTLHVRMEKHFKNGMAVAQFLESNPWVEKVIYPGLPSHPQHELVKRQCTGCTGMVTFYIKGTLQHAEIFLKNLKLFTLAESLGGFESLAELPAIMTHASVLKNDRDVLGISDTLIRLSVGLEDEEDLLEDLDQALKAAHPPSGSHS

Structure (SMILES): N[C@@H](CS)C(=O)O [L-cys, L-cysteine]
- Relaxation of phenylephrine-contracted aortic rings (rat aortic rings): led to a concentration-dependent relaxation

Structure (SMILES): C[Se]C[C@H](N)C(=O)O [Methylseleno-cysteine, methylselenocysteine]
- CBS H2S production (% of control) (human CBS; 0.1 mM compound): 95.5 ± 2.1 % of control
- CBS H2S production (% of control) (human CBS; 1 mM compound): 79.2 ± 5.1 % of control
- Effect on CBS activity (human CBS; 0.1 and 1 mM (Table 2)): did not inhibit the activity of neither CBS nor CSE
- CSE H2S production (% of control) (human CSE; 0.1 mM compound): 85.5 ± 4.4 % of control
- CSE H2S production (% of control) (human CSE; 1 mM compound): 79.7 ± 4.3 % of control
- Effect on CSE activity (human CSE; 0.1 and 1 mM (Table 2)): did not inhibit the activity of neither CBS nor CSE

Structure (SMILES): N[C@@H]1CON=C1O [D-Cycloserine, D-cycloserine]
- CBS H2S production (% of control) (human CBS; 0.1 mM compound): 94.2 ± 20.5 % of control
- CBS H2S production (% of control) (human CBS; 1 mM compound): 80.6 ± 21.0 % of control
- CSE H2S production (% of control) (human CSE; 0.1 mM compound): 83.3 ± 19.2 % of control
- Effect on CSE activity (human CSE; 1 mM): showed a tendency to reduce CSE activity
- CSE H2S production (% of control) (human CSE; 1 mM compound): 73.3 ± 18.6 % of control

Structure (SMILES): NO [HA, hydroxylamine]
- Inhibition of CBS (human CBS; 100 μM): approximately 30%
- Inhibition of CSE activity (human CSE; 5 μM): approximately 60%
- Inhibition of CSE activity (human CSE; 50 μM): abolished CSE activity
- Selectivity towards CSE versus CBS (human CSE; IC50 CBS / IC50 CSE): 60 fold
- IC50 (human CSE; read-out: CSE, IC50, 5 μg CSE): 4.83 ± 0.31 µM

Structure (SMILES): N[C@H](CS)C(=O)O [D-cysteine]
- Relaxation of phenylephrine-contracted aortic rings (rat aortic rings): but not D-cysteine, led to a concentration-dependent relaxation

Now from value to compound, other results behind:

- CBS H2S production (% of control) (human CBS; 0.1 mM compound): 88.4 ± 7.4 % of control
- CBS H2S production (% of control) (human CBS; 1 mM compound): 93.8 ± 9.9 % of control
- CSE H2S production (% of control) (human CSE; 0.1 mM compound): 86.7 ± 17.8 % of control
- CSE H2S production (% of control) (human CSE; 1 mM compound): 76.7 ± 11.3 % of control
Structure (SMILES): C#CCOc1ccc(N)cc1C(=O)NCCCC [Parsalmide]
- Effect on CBS activity (human CBS; 0.1 and 1 mM (Table 2)): failed to significantly reduce CSE or CBS activity
- Effect on CSE activity (human CSE; 0.1 and 1 mM (Table 2)): failed to significantly reduce CSE or CBS activity

- Inhibition of CSE activity (human CSE; 5 μM): did not inhibit CSE activity
- Maximal inhibition of CSE activity (human CSE; 250 μM): 75%
Structure (SMILES): CCN(CC)/[N+]([O-])=N/O.CCNCC [DEA/NO, diethylamine NONOate]
- Effect on CBS activity (human CBS; NO donor, up to 250 μM): did not affect CBS activity; also recorded: CBS was resistant
- Effect on CSE activity (human CSE; NO donor, concentration-response): concentration dependently attenuated CSE activity

- CBS H2S production (% of control) (human CBS; 0.1 mM compound): 74.0 ± 12.8 % of control
- CBS H2S production (% of control) (human CBS; 1 mM compound): 90.1 ± 14.3 % of control
- CSE H2S production (% of control) (human CSE; 0.1 mM compound): 96.7 ± 7.1 % of control
- CSE H2S production (% of control) (human CSE; 1 mM compound): 81.7 ± 12.5 % of control
Structure (SMILES): C#CCN(C)Cc1ccccc1 [Pargyline, pargyline]
- Effect on CBS activity (human CBS; 0.1 and 1 mM (Table 2)): failed to significantly reduce CSE or CBS activity
- Effect on CSE activity (human CSE; 0.1 and 1 mM (Table 2)): failed to significantly reduce CSE or CBS activity

- Potency on CBS relative to HA (human CBS): fourfold
- Selectivity for CBS (fold lower IC50 for CBS versus CSE) (human CBS; IC50 CSE / IC50 CBS): fourfold
- IC50 (human CSE; read-out: CSE, IC50, 5 μg CSE): 289 ± 7 µM
Structure (SMILES): N[C@H](C(=O)O)C(F)(F)F [Trifluoroalanine, trifluoroalanine]

- IC50 (human CSE; CSE, IC50, 5 μg CSE): 1 ± 0.1 µM
Structure (SMILES): NCCO/C=C/[C@H](N)C(=O)O [AVG, aminoethoxyvinylglycine]
- Effect on CBS activity (human CBS; up to 1 mM): Neither PAG nor AVG had any effect on CBS activity; also recorded: failed to reduce CBS activity

- CBS H2S production (% of control) (human CBS; 0.1 mM compound): 86.4 ± 9.4 % of control
- CBS H2S production (% of control) (human CBS; 1 mM compound): 88.4 ± 2.1 % of control
- CSE H2S production (% of control) (human CSE; 0.1 mM compound): 93.3 ± 23.0 % of control
- Effect on CSE activity (human CSE; 1 mM): showed a tendency to reduce CSE activity
Structure (SMILES): NNC(=O)c1ccncc1 [Isoniazid, isoniazid]

Source: paper PMC3687671 (British Journal of Pharmacology, 2013)
